# Screening data (PubChem BioAssay)
# The list is not random: actives were taken first. Their share in the collection is about 2.3%.
# NPY Y1 blocker – antagonists of human neuropeptide Y receptor Y1; HEK293-CNG Y1 cells, membrane potential fluorescence; NPY at EC95, then isoproterenol; inhibition, % at 3.6 µM; P25929; AID 1040; hit rate 1% among 200,000;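 active means inhibition above the campaign mean inhibition of all tested compounds plus 3 SD, cut at about 20% in these data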
#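 Assay system: HEK293 Y1/CNG channel cell line; Doses: single compound dose of 3.6 µM, 0.4% DMSO; Timing: dye 3 h, compound 60 min room temperature, stimulation 45 min; Technique: Membrane-potential fluorescent dye readout; Measure: % inhibition of NPY effect.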
# NPY-Y1 PAM-ag – human NPY-Y1 potentiation or agonism, primary screen. activation, % at 3.6 µM. hit rate 0.37% among 220,000. P25929. NPY-Y1 expressing cells, potentiator/agonist activation; in the data active means activation above about 33%, passing the limit was not always enough;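 further: cells stimulated with NPY at EC10 then isoproterenol at EC100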
# NPY-Y2 antag – antagonists of human neuropeptide Y receptor Y2 | NPY-Y2 expressing cells, antagonist mode | inhibition, % at 2.7 µM | hit rate 0.99% among 140,000
# Target sequence (P49146 whole entry, looked up): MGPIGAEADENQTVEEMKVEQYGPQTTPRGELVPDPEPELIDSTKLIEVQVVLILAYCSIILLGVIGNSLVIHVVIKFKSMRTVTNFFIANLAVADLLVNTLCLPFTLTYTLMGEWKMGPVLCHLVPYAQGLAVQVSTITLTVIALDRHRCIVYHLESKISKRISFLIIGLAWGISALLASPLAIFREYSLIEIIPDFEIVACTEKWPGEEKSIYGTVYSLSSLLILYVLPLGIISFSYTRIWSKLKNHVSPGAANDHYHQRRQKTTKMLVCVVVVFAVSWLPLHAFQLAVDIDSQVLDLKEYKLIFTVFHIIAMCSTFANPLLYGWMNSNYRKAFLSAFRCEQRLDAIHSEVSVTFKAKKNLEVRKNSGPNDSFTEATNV
# NPY-Y2 PAM-ag – human NPY-Y2 potentiation or agonism, primary screen; P49146; cells expressing NPY-Y2, potentiator/agonist read-out; activation, % at 3.6 µM; hit rate 0.45% among 220,000; AID 1359; in the data active means activation above about 27%;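 further: cells stimulated with NPY near EC25 plus isoproterenol at EC100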
# Calpain2 inh – calpain II (pig) inhibition; purified calpain II, fluorogenic peptide substrate, 30 min; inhibition, % at 16 µM; hit rate 0.37% among 220,000;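 active means inhibition above about 50%, limit read from the data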
# Tb hexokinase – T. brucei hexokinase 1 inhibition; recombinant TbHK1, G6PDH-coupled NADH A340; inhibition, % at 10 µM; hit rate 0.11% among 220,000;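 active means inhibition of 50% or more in the single-dose primary screen; inactive means inhibition below 50%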
# NPY1 antag conf – confirmation of human neuropeptide Y receptor Y1 antagonists | AID 1254 | hit rate 21% among 1,200 | inhibition, % at 3.6 µM | HEK293-CNG NPY-Y1, membrane potential fluorescence, cAMP; NPY challenge against isoproterenol-raised cAMP | shares compounds with NPY Y1 blocker; in the data active means inhibition above about 20%
# NPY-Y2 antag ct – human NPY-Y2 antagonism in NPY-Y1 counter-screen; shares compounds with NPY Y1 blocker; HEK293 NPY-Y2 CNG membrane potential fluorescence; cells given NPY, then isoproterenol; inhibition, % at 3.6 µM; hit rate 28% among 1,200
# Hits are given with their value; i = inactive; nt = not tested or not shown. Unless noted, no stated cut-off is given here; in the data, active means inhibition above about 17%; inactive means the rest.
SMILES,NPY Y1 blocker,NPY-Y1 PAM-ag,NPY-Y2 antag,NPY-Y2 PAM-ag,Calpain2 inh,Tb hexokinase,NPY1 antag conf,NPY-Y2 antag ct
O=c1oc2ccccc2c(O)c1C=Nc1cccnc1,i,i,nt,i,i,i,nt,nt
Clc1ccc(-c2nnc3c4ccccc4nc(N4CCOCC4)n23)cc1Cl,21,i,i,i,i,i,i,i
O=C(/C=C/c1ccc(Cl)cc1)NCCSc1ccccc1,29,i,i,i,i,i,20,43
COC(=O)c1ccc(OCC2c3cc(OC)c(OC)cc3CCN2C(=O)c2ccco2)cc1 (configuration not stated),22,i,i,i,i,i,i,18
CC(/C=N/n1c(COc2ccccc2)n[nH]c1=S)=C\c1ccccc1,31,i,i,i,i,i,i,i
O=C(/C=C/c1ccc(F)cc1)N1CC[C@@]2(O)CCCC[C@H]2C1,nt,i,nt,i,i,i,nt,nt
FC(F)(F)COc1nc(OCC(F)(F)F)nc(N2CCN(c3ccccc3)CC2)n1,28,i,i,i,i,i,i,i
CC(C)[C@H](NC(=O)CCCn1nnc2ccccc2c1=O)C(=O)O,nt,i,nt,i,i,i,nt,nt
O=C(c1cccc(C(F)(F)F)c1)C1CCCN(Cc2cccn2-c2ccccn2)C1 (configuration not stated),59,i,nt,i,i,i,34,38
CCOc1cc(S(=O)(=O)n2cnc(C)c2)ccc1Cl,i,i,nt,i,i,i,nt,nt
CCCCN1C(=O)/C(=C/C=C2\Oc3ccccc3N2CC)SC1=S,i,i,nt,i,i,i,nt,nt
Cc1cc(C)nc(SCc2ccc(C(=O)N/N=C/c3ccccc3C(=O)O)cc2)n1,30,i,nt,i,i,i,i,i
O=C1COc2ccc(C(=O)COC(=O)c3ccco3)cc2N1,nt,i,nt,i,i,i,nt,nt
O=C1N(Cc2cccnc2)C[C@@H]2C[C@@H](c3cccc(Oc4ccccc4)c3)N3CCC[C@@]123,nt,i,nt,i,i,i,nt,nt
Cc1ccc(-n2nnnc2CCl)cc1,i,i,nt,i,i,i,nt,nt
Cc1ccc(Sc2cnn(-c3ccccc3)c(=O)c2Cl)cc1,i,i,i,i,i,i,nt,nt
CSc1nc(N2CCN(c3ccccc3Cl)CC2)c2ccccc2n1,30,i,nt,i,i,i,22,27
CC1CCCCN1C(=S)Nc1ccc2nc3n(c(=O)c2c1)CCCCC3 (configuration not stated),i,i,i,i,i,i,nt,nt
CCOC(=O)c1sc(N(Cc2ccccc2)C(=O)CSc2ncn[nH]2)nc1C,i,i,i,i,i,i,nt,nt
CC(=O)N1CCN(c2ccccc2NC(=O)COc2cc(C)ccc2C(C)C)CC1,21.9,i,i,i,i,i,i,i
COc1ccc(N2CCc3c(C)nc4c(OC)cc(OC)cc4c32)cc1,34,i,nt,i,i,i,26,24
C=CCN(c1ccc(F)cc1)S(=O)(=O)c1cc(C(=O)OCC(=O)N(C)C2CCS(=O)(=O)C2)ccc1Cl (configuration not stated),nt,i,nt,i,i,i,nt,nt
Cc1ccccc1Oc1cc(NC(=O)Cn2cnc([N+](=O)[O-])c2)cc([N+](=O)[O-])c1,25,i,nt,i,i,i,i,i
CC1CCCN(c2nc3ccsc3c(=O)s2)C1 (configuration not stated),i,i,i,i,i,i,nt,nt
COc1ccc(/C(N)=N/OC(=O)CSc2ccc(C)cc2)cc1OC,21,i,i,i,i,i,i,i
